H69AR inhibit: blocks growth of human H69AR lung tumor cells; H69AR lung tumor viability, ATP luminescence, 72 h; active compounds read low; viability, % at 10 µM; hit rate 6% among 85,000;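 active = viability at or below 40%; inactive = viability above 40%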;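 note: multidrug resistant small cell line overexpressing MRP-1 efflux transporter; 100% = mean luminescence of untreated control wells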
Fibroblast inh: blocks proliferation of human lung fibroblasts | LL 47 human lung fibroblast viability, ATP luminescence; active compounds read low | hit rate 1.1% among 85,000 | viability, % at 10 µM | AID 719;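 active = viability at or below 50% in the single dose screen; inactive = viability above 50%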;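 note: compound exposure lasted 72 h before the ATP readout; 100% = median luminescence of untreated cell-only wells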
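Benchmarks: Cell-only wells, no compound | Test system: LL 47 human lung fibroblasts, passage 12 or lower | Input: 1,150 cells/well | Measured by: CellTiter-Glo luminescence measuring cellular ATP | Medium: IMEM, 15% FBS supplement | Schedule: Overnight attachment after seeding, then 72 h compound exposure at 37 °C | Doses: Compound addition at 0.1% DMSO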
HCT116 bCat-KO: beta-catenin-lacking colon tumor cell growth suppression; AID 818; hit rate 1.5% among 140,000; viability, % at 10 µM; HCT116 beta-catenin knockout viability, CellTiter-Glo, 60 h; active compounds read low;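 active = viability at or under a set limit, the compound median less 4 SD, cut at about 6% in these data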;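 note: 0% = Hyamine 1622 control at 20 µM and 100% = untreated cell control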
HUVEC prolif 384: blocks proliferation of human endothelial cells | viability, % at 10 µM (by protocol) | AID 648 | HUVEC proliferation, CellTiter-Glo luminescence, 72 h; active compounds read low | hit rate 1.1% among 86,000;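 active = viability at or below 30%; inactive = viability above 30%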;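 note: 100% = median luminescence of DMSO-only cell control wells on each plate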
PTEN del growth: suppresses growth of cells with PTEN deletion; viability, % at 10 µM; hit rate 1.2% among 140,000; HCT116 PTEN-null viability, CellTiter-Glo, 60 h; active compounds read low; AID 827;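 active = viability at or below a set limit, 4 SD under the median of all tested compounds, cut at about 3.7% in these data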;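 note: PTEN knockout HCT116 line with beta catenin targeted HCT116 as companion control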
* marks the source's active call; other numbers are inactive results; · = no result shown. This is one part of a sample in which hits are shown more often than they occur.

SMILES | H69AR inhibit | Fibroblast inh | HCT116 bCat-KO | HUVEC prolif 384 | PTEN del growth
CN1Cc2cc(C(=O)c3cc(Cl)cc(CSc4ncccn4)c3O)cnc2NC1=O | 25* | 51 | 22 | 52 | 22
CCCCn1c(=O)[nH]c(=O)c2c1nc(-c1ccc(-c3ccccc3Br)o1)n2CCOC | 47 | 39* | 34 | 44 | 41
Cc1cc2cc(CNC(=O)Cc3cccs3)ccc2n1C | 38* | 107 | · | 61 | ·
COc1ccc(Nc2nc(N3CCCCC3)c3ccccc3n2)cc1 | · | · | 10 | · | 10
Cc1cc(Nc2nc(Cl)c(Cl)cc2Cl)n(-c2ccccc2)n1 | · | · | 33 | · | 38
COc1ccccc1N1CCN(c2ccc(-c3ccccc3)nn2)CC1 | 19* | 50* | 13 | 40 | 10
CCn1c(SCC(=O)Nc2cc3oc4ccccc4c3cc2OC)nnc1-c1cccs1 | 2.3* | 100 | 62 | 48 | 68
N=c1sc2ccccc2n1-c1ccccc1 | 31* | 100 | 99 | 94 | 96
CCn1cc(C(=O)N[C@H](C)c2ccccc2)c(=O)c2cc(F)c(N3CCN(C)CC3)cc21 | 9.7* | 78 | 44 | 47 | 62
COC(=O)c1cc(N2C(=O)C3C(C2=O)C2(C)C=CC3(C)O2)ccc1Cl (stereo not drawn) | 0.7* | 58 | 90 | 61 | 90
CCN(CC)c1ccc2c(Cl)c(Br)c(=O)oc2c1 | 12* | 34* | 14 | 47 | 30
C#CC(=O)N(c1ccc(OC)c(OC)c1)C(C(=O)NC1CCCC1)c1cccs1 (stereo not drawn) | · | · | 1.3* | · | 1.7*
Clc1ccccc1-c1nnc2sc(-c3ccc4c(c3)OCO4)nn12 | 23* | 92 | 89 | 50 | 65
Cc1nc2sc(C(c3cccs3)N3CCN(c4cccc(Cl)c4)CC3)c(O)n2n1 (stereo not drawn) | 76 | 99 | 84 | 96 | 76
CCOC(=O)N1CCC(NC(=O)c2ccc3c(c2)N(Cc2ccc(F)cc2)CCS3)CC1 | 24* | 98 | 32 | 83 | 34
Cc1ccc(C(=O)NCCCNCCCN(C)C)cn1 | 98 | 101 | 92 | 82 | 110
COc1ccc(C2=NOC(C(=O)NCc3ccc(F)cc3)C2)cc1OC (stereo not drawn) | 28* | 46* | 12 | 47 | 15
c1ccc2c(-c3nnc(SCc4cn5ccccc5n4)o3)c[nH]c2c1 | 63 | 119 | 95 | 89 | 105
O=C(Nc1nccs1)C1C2/C=C\CCCCC21 (stereo not drawn) | 96 | 92 | 104 | 103 | 97
CCC/C(C)=N/NC(=O)c1ccccc1O | · | · | 91 | · | 90
C(=C1/CCCC2=C1Nc1ncnn1C2c1ccccc1)/c1ccccc1 (stereo not drawn) | 0.8* | 4.1* | 1.5* | 13* | 1.5*
O=C(NCC1CCCO1)c1ccc(S(=O)(=O)N2CCC(c3nc4ccc(Cl)cc4[nH]3)CC2)cc1 (stereo not drawn) | 36* | 64 | 23 | 68 | 26
Cc1ccc(OCc2n[nH]c(=S)n2C2CCCCC2)cc1 | 37* | 100 | 89 | 94 | 87
Oc1ccc(Br)cc1-c1nc2cnccn2c1NC1CCCC1 | 47 | 75 | 1.3* | 80 | 1.9*
CCCCc1c(C)c(C#N)c2[nH]c3ccccc3n2c1=O | 18* | 92 | 70 | 68 | 66
SMILES | H69AR inhibit | Fibroblast inh | HCT116 bCat-KO | HUVEC prolif 384 | PTEN del growth
COc1cc(C(=S)N2CCOCC2)ccc1OC(=O)Cc1ccc(F)cc1 | · | · | 87 | · | 98
O=C(Nc1ccc2c(c1)OCCO2)NC1(C(F)(F)F)Oc2ccccc2O1 | 40 | 93 | 74 | 75 | 66
O=C1c2ccccc2C2=Nc3ccccc3SC(c3ccc(Cl)cc3)C12 (stereo not drawn) | · | · | 3.7* | · | 3.3*
CCOc1cccc(C(=O)Nc2nccs2)c1 | 101 | 92 | 113 | 96 | 93
O=C(Nc1cnc2ccccc2c1)C1COc2ccccc2O1 (stereo not drawn) | 84 | 105 | 108 | 93 | 101
Cc1cccc(-c2c3c(=O)n(C)c(=O)n(C)c3cn2C2CCCCC2)c1 | 23* | 79 | 63 | 103 | 61
CNc1ccc(/C=C/C(=O)c2cccc3ccccc23)cc1[N+](=O)[O-] | · | · | 5.3* | · | 5
C(=C\c1nc(N2CCCCCC2)c2ccccc2n1)/c1ccccc1 | · | · | 3.3* | · | 8
O=c1c(Cc2ccccc2)c(O)nc2n1CCCS2 | 105 | 106 | 102 | 99 | 102
C=COC(=O)CSc1nc(-c2cccs2)ccc1C#N | 85 | 102 | 96 | 83 | 77
CCc1nnc(NC(=O)c2ccc(S(=O)(=O)N(CC(C)C)CC(C)C)cc2)o1 | 25* | 57 | 23 | 47 | 18
CCOc1cc2[nH]c(=S)n(CCCOC)c(=O)c2cc1OCC | 71 | 96 | 96 | 89 | 95
COc1cc(OC)cc(-c2nnc(Nc3nc4c(F)cccc4s3)o2)c1 | 44 | 72 | 55 | 67 | 66
Cc1cccc(N2CCN(C(=O)Cn3sc4nc(C)cc(C)c4c3=O)CC2C)c1 (stereo not drawn) | 0.0* | 23* | 1.6* | 68 | 1.4*
COCCOC(=O)c1[nH]c2c(c1C)C(=O)CC(c1ccccc1)C2 (stereo not drawn) | 39* | 56 | 17 | 43 | 20
CCC1Oc2ccc(C)cc2N(CC(=O)N(Cc2cccnc2)Cc2ccc(C)o2)C1=O (stereo not drawn) | 58 | 97 | 76 | 89 | 78
COCCN(C(=O)C(F)(F)F)C(C(=O)NC1CCCCC1)c1ccco1 (stereo not drawn) | 93 | 105 | 92 | 90 | 81
COc1ccc(N2CCN(Cc3cc(=O)oc4cc(-c5ccccc5)c(O)cc34)CC2)cc1 | 3.1* | 7.6* | 14 | 32 | 6
Cc1ccc(Sc2nc3c(c(=O)[nH]c(=O)n3C)n2CCc2ccccc2)cc1 | 14* | 82 | 11 | 68 | 2.8*
COc1ccc(/C=N/Nc2nnc(-c3ccccc3)c(=O)[nH]2)cc1 | · | · | 4.5* | · | 2.9*
COc1ccc(C(C(=O)OC(C)CN(C)C)c2ccccc2)cc1 (stereo not drawn) | · | · | 86 | · | 101
COC(=O)NC(=C(Cl)Cl)S(=O)(=O)c1ccccc1 | 1.1* | 34* | 2.6* | 55 | 1.9*
COC(=O)/C(=C\Nc1ccc(Cl)cc1Cl)NC(=O)c1ccc(Cl)cc1Cl | 21* | 89 | 65 | 27* | 63
COc1ccc(C(=O)c2sc(Nc3cccc(OC)c3)c(C(=O)Nc3cccc(C)c3C)c2N)cc1 | · | · | 106 | · | 95
c1ccc2c(Nc3nc(N4CCOCC4)c4ccccc4n3)cccc2c1 | · | · | 62 | · | 48
Clc1ccc(-c2nnc(-c3ccccc3)c(N3CCSCC3)n2)cc1 | · | · | 66 | · | 62
O=C(/C=C\c1cn(-c2ccccc2)nc1-c1ccccc1)Nc1nccs1 | · | · | 1.6* | · | 1.2*
N#CC1=C(N)Oc2c(ccc3ccccc23)C1c1cccs1 (stereo not drawn) | 17* | 53 | 11 | 22* | 12

Screening results: PubChem, SRMLSC
